{"source": "ChEMBL document CHEMBL1123944", "about": "“Tertiary 3- and 4-haloalkylamine analogues of oxotremorine as prodrugs of potent muscarinic agonists” (J Med Chem, 1988)", "key": {"[1]": {"test": "(§1) The equipotent molar ratio relative to oxotremorine (EPMR)", "type": "ADME", "procedure,_shortened": "(§2)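 Ileum EC50 taken as a ratio to the oxotremorine EC50 in guinea pig ileum contracting in Tyrode (pH 7.4, 37 °C, 0.3 mM hexamethonium). Curves were cumulative with 2.15-fold steps. Compounds were tested as parents in ice-cold water or after pre-cyclization in pH 7.4 phosphate buffer at 37 °C. Mean ± SE.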"}, "Cavia porcellus": {"organism": "Cavia porcellus", "test": "Muscarinic activity in isolated guinea pig ileum", "type": "functional", "procedure,_shortened": "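Guinea pig ileum in Tyrode solution (pH 7.4, 37 °C) containing 0.3 mM hexamethonium. Isotonic contractions recorded at 1 g tension. Cumulative concentration-response curves used stepwise 2.15-fold increments, with oxotremorine as reference. Parent compounds were dissolved in ice-cold water. Cyclized forms were pre-incubated in 50 mM phosphate buffer pH 7.4 at 37 °C for 30 h, 2 h or 1 min depending on the compound. EC50 given as mean ± SE over n preparations.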"}, "[2]": {"test": "Toxicity was measured after iv administration", "type": "organism-based", "conditions": "mouse, in vivo", "procedure,_shortened": "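Male Swiss-Webster mice (24–30 g) dosed iv with compound in ice-cold saline. LD50 estimated by the up-and-down method, with mortality counted at 1 h; mean ± SE.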"}, "Mus musculus [3]": {"test_system": "Mus musculus", "test": "Muscarinic activity tested by measuring salivation in mice after iv administration", "type": "functional", "procedure,_shortened": "(§3)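 Male Swiss-Webster mice (24–30 g); compounds in ice-cold saline, used within 1 h, given ip or iv via tail vein. Salivation was scored by touching the mouth to absorbent paper at intervals over the first 10 min. Threshold dose estimated by the up-and-down method; mean ± SE.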"}, "[4]": {"test": "as §1", "type": "functional", "procedure,_shortened": "as §2"}, "[5]": {"test": "First order rate constant for cyclization of the compound", "type": "ADME", "procedure,_shortened": "(§4)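 Haloalkylamine (1.5–2 mM) in 50 mM sodium phosphate buffer, pH 7.4, at 37 °C. Released halide measured by argentometric titration. Data fitted by nonlinear regression to θ = 1 − e^(−k1·t), giving the apparent first-order constant k1. Means ± SE of three determinations.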"}, "[6]": {"test": "Half life was measured", "type": "ADME", "procedure,_shortened": "as §4"}, "Mus musculus [7]": {"organism": "Mus musculus", "test": "Analgesic activity was measured by tail flick assay", "type": "functional", "procedure,_shortened": "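Male Swiss-Webster mice (24–30 g); drug in ice-cold saline (kept on ice ≤1 h), given ip after control reaction times were taken. Tail-flick reaction times recorded 10 min post-dose; responders were animals whose reaction time was at least twice control. Dose estimated by the up-and-down method.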"}, "Mus musculus [8]": {"test_system": "Mus musculus", "test": "Muscarinic activity tested by measuring salivation in mice after ip administration", "type": "functional", "procedure,_shortened": "as §3"}, "Mus musculus [9]": {"test_system": "Mus musculus", "test": "Muscarinic activity tested by measuring tremor in mice after iv administration", "type": "functional", "procedure,_shortened": "(§5)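 Male Swiss-Webster mice (24–30 g) dosed ip or iv via tail vein with compound in ice-cold saline (held on ice ≤1 h). Intermittent spontaneous (grade 2) tremor judged visually. Threshold dose estimated by the up-and-down method; mean ± SE.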"}, "Mus musculus [10]": {"test_system": "Mus musculus", "test": "Muscarinic activity tested by measuring tremor in mice after ip administration", "type": "functional", "procedure,_shortened": "as §5"}}, "note": "pEC50: −log10 of the molar value."}
{"compound": "C[N+](C)(C)CCOC(N)=O.[Cl-]", "note": "[CARBACHOL]", "values": [{"measurement": "Ratio", "setting": "[1]", "result": 2.6}, {"measurement": "pEC50", "setting": "Cavia porcellus", "result": 6.92}]}
{"compound": "CC1CCC(=O)N1CC#CCN(C)CCCBr", "note": "(stereo not given)", "values": [{"measurement": "LD50", "setting": "[2]", "result": "> 250", "unit": "µmol/kg"}, {"measurement": "ED50", "setting": "Mus musculus [3]", "result": 38, "unit": "µmol/kg"}, {"measurement": "Ratio", "setting": "[4]", "result": 23.7}, {"measurement": "K1", "setting": "[5]", "result": 0.0555, "unit": "min⁻¹"}, {"measurement": "half-life", "setting": "[6]", "result": 12.5, "unit": "min"}, {"measurement": "ED50", "setting": "Mus musculus [7]", "result": 111, "unit": "µmol/kg"}, {"measurement": "ED50", "setting": "Mus musculus [8]", "result": 80.8, "unit": "µmol/kg"}, {"measurement": "pEC50", "setting": "Cavia porcellus", "result": 5.94}]}
{"compound": "CN(CC#CCN1CCCC1=O)CCCI", "values": [{"measurement": "LD50", "setting": "[2]", "result": "> 125", "unit": "µmol/kg"}, {"measurement": "ED50", "setting": "Mus musculus [3]", "result": 4.5, "unit": "µmol/kg"}, {"measurement": "ED50", "setting": "Mus musculus [9]", "result": 8.9, "unit": "µmol/kg"}, {"measurement": "Ratio", "setting": "[4]", "result": 2.95}, {"measurement": "ED50", "setting": "Mus musculus [10]", "result": 29.7, "unit": "µmol/kg"}, {"measurement": "K1", "setting": "[5]", "result": 0.0491, "unit": "min⁻¹"}, {"measurement": "half-life", "setting": "[6]", "result": 14.1, "unit": "min"}, {"measurement": "ED50", "setting": "Mus musculus [7]", "result": 7.7, "unit": "µmol/kg"}, {"measurement": "ED50", "setting": "Mus musculus [8]", "result": 10.4, "unit": "µmol/kg"}, {"measurement": "pEC50", "setting": "Cavia porcellus", "result": 6.87}]}
{"compound": "CN(CC#CCN1CCCC1=O)CCCCl", "values": [{"measurement": "LD50", "setting": "[2]", "result": 245, "unit": "µmol/kg"}, {"measurement": "ED50", "setting": "Mus musculus [3]", "result": 22.4, "unit": "µmol/kg"}, {"measurement": "Ratio", "setting": "[1]", "result": 2.78}, {"measurement": "K1", "setting": "[5]", "result": 0.0016, "unit": "min⁻¹"}, {"measurement": "half-life", "setting": "[6]", "result": 436, "unit": "min"}, {"measurement": "ED50", "setting": "Mus musculus [7]", "result": 33.3, "unit": "µmol/kg"}, {"measurement": "ED50", "setting": "Mus musculus [8]", "result": 29.3, "unit": "µmol/kg"}, {"measurement": "pEC50", "setting": "Cavia porcellus", "result": 6.92}]}
{"compound": "C[N+]1(CC#CCN2CCCC2=O)CCCC1", "values": [{"measurement": "Ratio", "setting": "[1]", "result": 8.31}, {"measurement": "pEC50", "setting": "Cavia porcellus", "result": 6.40}]}
{"compound": "CN(CC#CCN1CCCC1=O)CCBr", "values": [{"measurement": "K1", "setting": "[5]", "result": 0.85, "unit": "min⁻¹"}, {"measurement": "half-life", "setting": "[6]", "result": 0.8, "unit": "min"}]}
{"compound": "CN(CC#CCN1CCCC1=O)CCCCCl", "values": [{"measurement": "LD50", "setting": "[2]", "result": 8, "unit": "µmol/kg"}, {"measurement": "ED50", "setting": "Mus musculus [3]", "result": 1.1, "unit": "µmol/kg"}, {"measurement": "ED50", "setting": "Mus musculus [9]", "result": 3.6, "unit": "µmol/kg"}, {"measurement": "Ratio", "setting": "[4]", "result": 10.2}, {"measurement": "K1", "setting": "[5]", "result": "> 2", "unit": "min⁻¹"}, {"measurement": "half-life", "setting": "[6]", "result": "< 0.4", "unit": "min"}, {"measurement": "ED50", "setting": "Mus musculus [7]", "result": 10.3, "unit": "µmol/kg"}, {"measurement": "ED50", "setting": "Mus musculus [8]", "result": 4.2, "unit": "µmol/kg"}, {"measurement": "pEC50", "setting": "Cavia porcellus", "result": 6.27}]}
{"compound": "O=C1CCCN1CC#CCN1CCCC1", "note": "[OXOTREMORINE]", "values": [{"measurement": "ED50", "setting": "Mus musculus [3]", "result": 0.19, "unit": "µmol/kg"}, {"measurement": "Ratio", "setting": "[1]", "result": 1}, {"measurement": "ED50", "setting": "Mus musculus [9]", "result": 0.44, "unit": "µmol/kg"}, {"measurement": "ED50", "setting": "Mus musculus [10]", "result": 0.59, "unit": "µmol/kg"}, {"measurement": "ED50", "setting": "Mus musculus [7]", "result": 0.1, "unit": "µmol/kg"}, {"measurement": "ED50", "setting": "Mus musculus [8]", "result": 0.29, "unit": "µmol/kg"}, {"measurement": "pEC50", "setting": "Cavia porcellus", "result": 7.36}]}
{"compound": "CN(CC#CCN1CCCC1=O)CCCl", "values": [{"measurement": "K1", "setting": "[5]", "result": 0.019, "unit": "min⁻¹"}, {"measurement": "half-life", "setting": "[6]", "result": 36.5, "unit": "min"}]}
{"compound": "CN(CC#CCN1CCCC1=O)CCCBr", "values": [{"measurement": "LD50", "setting": "[2]", "result": 46.7, "unit": "µmol/kg"}, {"measurement": "ED50", "setting": "Mus musculus [3]", "result": 2.9, "unit": "µmol/kg"}, {"measurement": "ED50", "setting": "Mus musculus [9]", "result": 6.3, "unit": "µmol/kg"}, {"measurement": "Ratio", "setting": "[4]", "result": 2.49}, {"measurement": "ED50", "setting": "Mus musculus [10]", "result": 15.6, "unit": "µmol/kg"}, {"measurement": "K1", "setting": "[5]", "result": 0.061, "unit": "min⁻¹"}, {"measurement": "half-life", "setting": "[6]", "result": 11.4, "unit": "min"}, {"measurement": "ED50", "setting": "Mus musculus [7]", "result": 3.2, "unit": "µmol/kg"}, {"measurement": "ED50", "setting": "Mus musculus [8]", "result": 6, "unit": "µmol/kg"}, {"measurement": "pEC50", "setting": "Cavia porcellus", "result": 6.94}]}
